Results reported in ChEMBL document CHEMBL1152865, “Synthesis and antimycobacterial activities of novel 6-nitroquinolone-3-carboxylic acids” (Eur J Med Chem, 2009).
≈ marks a conversion by molar mass, not a printed value.

Test system: Mycobacterium tuberculosis
Experiment: Antibacterial activity against multidrug-resistant Mycobacterium tuberculosis by agar dilution method
Type: functional
In short: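 Agar dilution in Middlebrook 7H11 agar supplemented with OADC, following an approach similar to NCCLS guidance. MIC determined in duplicate.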

Structure (SMILES) | MIC [µM]
CN1CCN(c2cc3c(cc2[N+](=O)[O-])c(=O)c(C(=O)O)cn3C2CC2)CC1c1ccccc1 (stereo not given) | 0.2 (≈ 0.0897 µg/mL)
O=C(O)c1cn(C2CC2)c2cc(N3CCN(C(=O)c4ccco4)CC3)c([N+](=O)[O-])cc2c1=O | 0.34 (≈ 0.154 µg/mL)
O=C(O)c1cn(C2CC2)c2cc(N3CCC(n4c(=O)[nH]c5cc(Cl)ccc54)CC3)c([N+](=O)[O-])cc2c1=O | 2.97 (≈ 1.56 µg/mL)
O=C(O)c1cn(-c2ccc(F)cc2)c2cc(N3CCN(C(=O)C4COc5ccccc5O4)CC3)c([N+](=O)[O-])cc2c1=O (stereo not given) | 0.68 (≈ 0.391 µg/mL)
O=C(O)c1cn(C2CC2)c2cc(N3CCC(O)(c4ccc(Cl)cc4)CC3)c([N+](=O)[O-])cc2c1=O | 0.39 (≈ 0.189 µg/mL)
NNC(=O)c1ccncc1 [ISONIAZID] | 45.6 (≈ 6.25 µg/mL)
O=C(O)c1cn(C2CC2)c2cc(N3CCC4(CC3)OCCO4)c([N+](=O)[O-])cc2c1=O | 1.88 (≈ 0.781 µg/mL)
CC(C)(C)NC(=O)C1c2ccccc2CCN1c1cc2c(cc1[N+](=O)[O-])c(=O)c(C(=O)O)cn2C1CC1 (stereo not given) | 1.55 (≈ 0.782 µg/mL)
COc1c(N2CCNC(C)C2)c(F)cc2c(=O)c(C(=O)O)cn(C3CC3)c12 (stereo not given) [GATIFLOXACIN] | 8.34 (≈ 3.13 µg/mL)
CC(C)(C)n1cc(C(=O)O)c(=O)c2cc([N+](=O)[O-])c(N3CCN(Cc4ccc5c(c4)OCO5)CC3)cc21 | 1.53 (≈ 0.778 µg/mL)
Cc1onc(-c2c(F)cccc2F)c1C(=O)N1CCN(c2cc3c(cc2[N+](=O)[O-])c(=O)c(C(=O)O)cn3C2CC2)CC1 | 2.69 (≈ 1.56 µg/mL)
O=C(O)c1cn(-c2ccc(F)cc2)c2cc(N3CCN(Cc4ccc5c(c4)OCO5)CC3)c([N+](=O)[O-])cc2c1=O | 0.71 (≈ 0.388 µg/mL)
O=C(O)c1cn(C2CC2)c2cc(N3CCN(Cc4ccc5c(c4)OCO5)CC3)c([N+](=O)[O-])cc2c1=O | 0.16 (≈ 0.0788 µg/mL)
CC1CN(c2cc3c(cc2[N+](=O)[O-])c(=O)c(C(=O)O)cn3-c2ccc(F)cc2)CC(C)O1 (stereo not given) | 1.77 (≈ 0.781 µg/mL)
Cc1onc(-c2c(F)cccc2F)c1C(=O)N1CCN(c2cc3c(cc2[N+](=O)[O-])c(=O)c(C(=O)O)cn3C(C)(C)C)CC1 | 0.65 (≈ 0.387 µg/mL)
CC1CN(c2cc3c(cc2[N+](=O)[O-])c(=O)c(C(=O)O)cn3C2CC2)CC(C)O1 (stereo not given) | 4.03 (≈ 1.56 µg/mL)
CCN(CC)C(=O)C1CCCN(c2cc3c(cc2[N+](=O)[O-])c(=O)c(C(=O)O)cn3C2CC2)C1 (stereo not given) | 3.42 (≈ 1.56 µg/mL)
O=C(O)c1cn2c(n1)CN(c1cc3c(cc1[N+](=O)[O-])c(=O)c(C(=O)O)cn3C1CC1)CC2 | 0.43 (≈ 0.189 µg/mL)
O=C(O)c1cn(C2CC2)c2cc(N3CCC(N4CCCCC4)CC3)c([N+](=O)[O-])cc2c1=O | 0.43 (≈ 0.189 µg/mL)
O=C(O)c1cn(C2CC2)c2cc(N3CCN(C(=O)C4COc5ccccc5O4)CC3)c([N+](=O)[O-])cc2c1=O (stereo not given) | 6.01 (≈ 3.13 µg/mL)
